The record followed here is ChEMBL document CHEMBL1136228 (Bioorg Med Chem Lett, 2003).

For assay [1], the target named is T1, Peroxisome proliferator-activated receptor gamma (Homo sapiens, UniProt P37231).
T1 sequence (P37231 whole entry): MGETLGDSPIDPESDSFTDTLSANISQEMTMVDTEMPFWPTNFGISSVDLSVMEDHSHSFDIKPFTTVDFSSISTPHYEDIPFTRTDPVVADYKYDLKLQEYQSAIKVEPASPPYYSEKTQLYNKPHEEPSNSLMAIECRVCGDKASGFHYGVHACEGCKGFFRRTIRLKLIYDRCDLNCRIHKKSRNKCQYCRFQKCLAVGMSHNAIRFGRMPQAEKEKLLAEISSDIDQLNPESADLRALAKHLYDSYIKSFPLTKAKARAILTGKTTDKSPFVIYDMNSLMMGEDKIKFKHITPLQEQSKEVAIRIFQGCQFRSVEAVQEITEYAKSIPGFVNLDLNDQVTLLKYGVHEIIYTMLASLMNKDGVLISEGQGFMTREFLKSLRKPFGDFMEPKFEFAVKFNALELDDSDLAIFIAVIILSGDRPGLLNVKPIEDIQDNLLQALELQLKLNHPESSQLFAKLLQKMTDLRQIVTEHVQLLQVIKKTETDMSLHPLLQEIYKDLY
Briefly: Binding affinity towards peroxisome proliferator activated receptor gamma (PPAR gamma); weakly active.

Assay [2] has as its target T1, Peroxisome proliferator-activated receptor gamma. Put plainly: Binding affinity towards human peroxisome proliferator activated receptor gamma (PPAR gamma) was determined by HTRF assay; weakly active. For orientation: Time-resolved FRET reads energy transfer from a long-lived donor to a nearby acceptor.
Assay [3] addresses T2, Peroxisome proliferator-activated receptor alpha (Homo sapiens, UniProt Q07869).
T2 sequence (Q07869 whole entry): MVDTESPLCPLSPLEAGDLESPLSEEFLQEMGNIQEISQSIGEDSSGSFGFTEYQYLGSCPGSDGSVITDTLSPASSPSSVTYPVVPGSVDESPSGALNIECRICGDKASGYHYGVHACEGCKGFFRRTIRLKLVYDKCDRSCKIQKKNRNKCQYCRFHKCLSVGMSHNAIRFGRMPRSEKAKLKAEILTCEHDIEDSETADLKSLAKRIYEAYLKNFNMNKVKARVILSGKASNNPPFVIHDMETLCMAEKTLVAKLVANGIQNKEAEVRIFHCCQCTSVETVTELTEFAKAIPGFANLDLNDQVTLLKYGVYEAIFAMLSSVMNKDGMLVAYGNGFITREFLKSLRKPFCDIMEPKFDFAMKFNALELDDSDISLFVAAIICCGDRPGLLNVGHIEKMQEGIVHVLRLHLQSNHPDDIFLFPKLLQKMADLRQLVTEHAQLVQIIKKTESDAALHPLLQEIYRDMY
Briefly: Binding affinity towards peroxisome proliferator activated receptor alpha (PPAR alpha); weakly active.

A further assay relates to Mus musculus. Briefly: Fasting plasma glucose levels after 30 mg/kg peroral administration in db/db Mouse. The format is functional. To be noted: route oral. The essentials: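 db/db (lepr db-3J/lepr db-3J) mice dosed orally once daily for 11 days; fasting plasma glucose measured at day 11. Correction is expressed as mean glucose lowering, as a percentage of the difference between vehicle-treated db/db and lean control mice.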

For assay [4], the target named is T2, Peroxisome proliferator-activated receptor alpha. Briefly: Binding affinity towards human peroxisome proliferator activated receptor gamma (PPAR alpha) by HTRF assay; Weakly active.
The target is the same in assay [5]. Briefly: Binding affinity towards peroxisome proliferator activated receptor alpha (PPAR alpha); Not active. The essentials:
(§1)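 Scintillation proximity (SPA) radioligand binding assay run at 15 C. The IC50 is converted to an apparent Ki with the Cheng-Prusoff equation.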

In assay [6] the target is T1, Peroxisome proliferator-activated receptor gamma. Put plainly: Binding affinity towards peroxisome proliferator activated receptor gamma (PPAR gamma); Not active. The essentials:
as §1

Assay [7] deals with T2, Peroxisome proliferator-activated receptor alpha. Briefly: Binding affinity towards human peroxisome proliferator activated receptor alpha (PPAR alpha) by HTRF assay; Not active.
Assay [8] deals with Rattus norvegicus. Put plainly: Body weight of Sprague-Dawley rat after 30 mg/kg peroral administration. The note with it: route oral, 30 mg/kg.
Assay [9] concerns Rattus norvegicus. Put plainly: Total Cholesterol change in Sprague-Dawley rat after 30 mg/kg peroral administration. To be noted: route oral.
The subject of assay [10] is Rattus norvegicus. Put plainly: Brown adipose tissue weight in Sprague-Dawley rat after 30 mg/kg peroral administration. To be noted: route oral, 30 mg/kg.

Structures are written as SMILES. “And” between values parts separate entries of the source, which are not always exact repeats. Equal entries are not always repeated.

For `CCCc1c(OC(C(=O)O)c2ccccc2)ccc(C(=O)CC)c1O` (configuration not stated), the Ki result in assay [1], in assay [2] and in assay [3] was “Partially active” in each case.
In the assay on Mus musculus, `Cc1cccc(Nc2cc(Cl)nc(SCC(=O)O)n2)c1C` [PIRINIXIC ACID] gave an FPG correction of 20%. In assay [4], the EC50 result is on record as “Partially active”. Also, the Ki result in [5] and in assay [6] was “Not Active” in each case.
Take `CN(CCOc1ccc(CC2SC(=O)NC2=O)cc1)c1ccccn1.O=C(O)/C=C\C(=O)O` (configuration not stated) [ROSIGLITAZONE MALEATE]: the Ki result in assay [5] and in assay [7] was “Not Active” in each case. Besides, the Body weight with Rattus norvegicus [8] was 310 g and 322 g. In the assay with Rattus norvegicus [9], the Change was determined as 1%. Further, the BAT weight in the assay with Rattus norvegicus [10] was 0.74 g and 0.63 g.
